Measured values as given in ChEMBL document CHEMBL4145545, “Synthesis and structure-activity relationships of asymmetric dimeric β-carboline derivatives as potential antitumor agents” (Eur J Med Chem, 2018).
pIC50: −log10 of the molar value. Calls of active or inactive are those of the source. The calls are words filed in the database; no cut-off is given here.

Columns and labels:
HepG2 [1] = assay: Cytotoxicity against human HepG2 cells assessed as cell growth inhibition after 24 hrs by MTT assay; assay type: functional, cell-based; conditions: HepG2, 24 h
Procedure, shortened: (§1)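 Cell lines grown to log phase in RPMI-1640 with 10% FBS, penicillin and streptomycin. About 10^5 cells/mL were plated and pre-incubated 24 h at 37 °C in 5% CO2. Compounds were given in DMSO, final ≤2% (v/v). MTT read-out was OD at 490 nm. Triplicate wells per concentration, each assay run ≥3 times. IC50 is 50% OD reduction versus untreated cells, calculated by the Logit method. Cisplatin was the reference.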

MCF7 [2] = assay: Cytotoxicity against human MCF7 cells assessed as cell growth inhibition after 24 hrs by MTT assay; assay type: functional, cell-based; conditions: MCF7, 24 h; procedure, shortened: as §1
[3] = Cytotoxicity against human BGC cells assessed as cell growth inhibition after 24 hrs by MTT assay; assay type: functional, cell-based; procedure, shortened: as §1
A-375 = assay: Cytotoxicity against human A375 cells assessed as cell growth inhibition after 24 hrs by MTT assay; assay type: functional, cell-based; conditions: A-375, 24 h; procedure, shortened: as §1
HT-29 [4] = assay: Cytotoxicity against human HT-29 cells assessed as cell growth inhibition after 24 hrs by MTT assay; assay type: functional, cell-based; conditions: HT-29, 24 h; procedure, shortened: as §1
769-P = assay: Cytotoxicity against human 769-P cells assessed as cell growth inhibition after 24 hrs by MTT assay; assay type: functional, cell-based; procedure, shortened: as §1
SK-OV-3 = assay: Cytotoxicity against human SKOV3 cells assessed as cell growth inhibition after 24 hrs by MTT assay; assay type: functional, cell-based; conditions: SK-OV-3, 24 h; procedure, shortened: as §1
ECa-109 cell line = assay: Cytotoxicity against human ECA109 cells assessed as cell growth inhibition after 24 hrs by MTT assay; assay type: functional, cell-based; conditions: ECa-109, 24 h; procedure, shortened: as §1
[5] = tested on: Lewis lung carcinoma cell line; assay: Cytotoxicity against mouse LLC cells assessed as cell growth inhibition after 24 hrs by MTT assay; assay type: functional, cell-based; procedure, shortened: as §1
[6] = Acute toxicity in ip dosed Kunming mouse observed continuously for first 2 hrs, intermittently for next 24 hrs and occasionally thereafter for 14 days; assay type: organism-based; conditions: in vivo
Procedure, shortened: (§2)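 SPF KM mice, 6-8 weeks, 19-22 g, fasted overnight with water available. Single i.p. dose, 5.0 to 500 mg kg-1 in 0.5% CMC-Na, 10 mice per group (5 male, 5 female). Observed for behaviour, neurotoxic signs and deaths, then killed on day 14 and heart, liver and kidneys inspected macroscopically. LD50 derived graphically.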

Mus musculus [7] = assay: Neurotoxicity in Kunming mouse assessed as tremble at 5 to 500 mg/kg, ip observed continuously for first 2 hrs, intermittently for next 24 hrs and occasionally thereafter for 14 days; assay type: toxicity, organism-based; conditions: in vivo; procedure, shortened: as §2
Mus musculus [8] = assay: Neurotoxicity in Kunming mouse assessed as twitch at 5 to 500 mg/kg, ip observed continuously for first 2 hrs, intermittently for next 24 hrs and occasionally thereafter for 14 days; assay type: toxicity, organism-based; conditions: in vivo; procedure, shortened: as §2
Mus musculus [9] = assay: Neurotoxicity in Kunming mouse assessed as jumping behavior at 5 to 500 mg/kg, ip observed continuously for first 2 hrs, intermittently for next 24 hrs and occasionally thereafter for 14 days; assay type: toxicity, organism-based; conditions: in vivo; procedure, shortened: as §2
Mus musculus [10] = assay: Neurotoxicity in Kunming mouse assessed as supination at 5 to 500 mg/kg, ip observed continuously for first 2 hrs, intermittently for next 24 hrs and occasionally thereafter for 14 days; assay type: toxicity, organism-based; conditions: in vivo; procedure, shortened: as §2
Mus musculus [11] = assay: Acute toxicity in ip dosed Kunming mouse assessed as death at higher dose up to 4 to 8 hrs; assay type: organism-based; conditions: in vivo; procedure, shortened: as §2
Mus musculus [12] = assay: Cardiotoxicity in Kunming mouse at 5 to 500 mg/kg, ip after 14 days by macroscopic method; assay type: toxicity, organism-based; conditions: in vivo, 336 h
Mus musculus [13] = assay: Nephrotoxicity in Kunming mouse at 5 to 500 mg/kg, ip after 14 days by macroscopic method; assay type: toxicity, organism-based; conditions: in vivo, 336 h
Mus musculus [14] = assay: Hepatotoxicity in Kunming mouse at 5 to 500 mg/kg, ip after 14 days by macroscopic method; assay type: toxicity, organism-based; conditions: in vivo, 336 h
Sarcoma-180 [15] = assay: Antitumor activity against mouse Sarcoma 180 cells implanted in mouse assessed as tumor growth inhibition at 1.6 mg/kg, ip administered once per day for 7 consecutive days starting from 24 hrs post tumor inoculation and measured on day 21 post tumor inoculation relative to control; assay type: functional; conditions: Sarcoma-180, ip, read-out: TGI
Procedure, shortened: (§3)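 Tumor cells were harvested from 7-day donor tumors, and 2×10^6 viable cells/mouse were injected s.c. in the armpit. Groups of 10 female mice received i.p. compound daily for 7 days, starting 24 h after inoculation. Controls were vehicle (negative) and CTX 30 mg/kg (positive). Body weight was recorded every 3 days. On day 21 tumors were excised and weighed, and inhibition was calculated as (C−T)/C×100 from mean tumor weights.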

[16] = tested on: Lewis lung carcinoma cell line; assay: Antitumor activity against mouse LLC cells implanted in mouse assessed as tumor growth inhibition at 1.6 mg/kg, ip administered once per day for 7 consecutive days starting from 24 hrs post tumor inoculation and measured on day 21 post tumor inoculation relative to control; assay type: functional; conditions: read-out: TGI; procedure, shortened: as §3
Sarcoma-180 [17] = assay: Antitumor activity against mouse Sarcoma 180 cells implanted in mouse assessed as tumor growth inhibition at 8.3 mg/kg, ip administered once per day for 7 consecutive days starting from 24 hrs post tumor inoculation and measured on day 21 post tumor inoculation relative to control; assay type: functional; conditions: Sarcoma-180, ip, read-out: TGI; procedure, shortened: as §3
[18] = tested on: Lewis lung carcinoma cell line; assay: Antitumor activity against mouse LLC cells implanted in mouse assessed as tumor growth inhibition at 8.3 mg/kg, ip administered once per day for 7 consecutive days starting from 24 hrs post tumor inoculation and measured on day 21 post tumor inoculation relative to control; assay type: functional; conditions: read-out: TGI; procedure, shortened: as §3
[19] = tested on: Lewis lung carcinoma cell line; assay: Antimigratory activity against mouse LLC cells assessed as reduction in wound closure at 50 uM after 24 hrs by inverted microscopic method; assay type: functional, cell-based
Procedure, shortened: (§4)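 HT-29 or LLC cells (about 1×10^6/mL) were grown to 90% confluence and given a single straight pipette-tip scratch. After a PBS wash, fresh FBS-containing medium with various compound concentrations was added for 24 h. Migration distance was measured under an inverted microscope. Each assay was done three times, with CA4P as positive control.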

HT-29 [20] = assay: Antimigratory activity against human HT-29 cells assessed as reduction in wound closure at 0.5 to 50 uM after 24 hrs by inverted microscopic method; assay type: functional, cell-based; procedure, shortened: as §4
Chorioallantoic membrane = assay: In vivo antiangiogenic activity in chicken embryo chorioallantoic membrane at 50 uM/disc after 48 hrs by microscopic method; assay type: functional, organism-based; conditions: Gallus gallus
HepG2 [21] = assay: Cytotoxicity against human HepG2 cells; assay type: functional, cell-based; procedure, shortened: as §1
MCF7 [22] = assay: Cytotoxicity against human MCF7 cells; assay type: functional, cell-based; procedure, shortened: as §1
HT-29 [23] = assay: Cytotoxicity against human HT-29 cells; assay type: functional, cell-based; procedure, shortened: as §1
Sarcoma-180 [24] = assay: Antitumor activity against mouse Sarcoma 180 cells implanted in mouse assessed as tumor growth inhibition at 7.5 mg/kg, ip administered once per day for 7 consecutive days starting from 24 hrs post tumor inoculation and measured on day 21 post tumor inoculation relative to control; assay type: functional; conditions: Sarcoma-180, ip, read-out: TGI; procedure, shortened: as §3
[25] = tested on: Lewis lung carcinoma cell line; assay: Antitumor activity against mouse LLC cells implanted in mouse assessed as tumor growth inhibition at 7.5 mg/kg, ip administered once per day for 7 consecutive days starting from 24 hrs post tumor inoculation and measured on day 21 post tumor inoculation relative to control; assay type: functional; conditions: read-out: TGI; procedure, shortened: as §3

| SMILES | pIC50 (HepG2 [1]) | pIC50 (MCF7 [2]) | pIC50 [3] | pIC50 (A-375) | pIC50 (HT-29 [4]) | pIC50 (769-P) | pIC50 (SK-OV-3) | pIC50 (ECa-109 cell line) | pIC50 [5] | LD50 at 14 days [6] [mg/kg] | Activity (Mus musculus [7]) | Activity (Mus musculus [8]) | Activity (Mus musculus [9]) | Activity (Mus musculus [10]) | Activity (Mus musculus [11]) | Activity (Mus musculus [12]) | Activity (Mus musculus [13]) | Activity (Mus musculus [14]) | other results |
| --- | --- | --- | --- | --- | --- | --- | --- | --- | --- | --- | --- | --- | --- | --- | --- | --- | --- | --- | --- |
| COc1ccc2c3ccnc(C)c3n(CCCCOc3ccc4c5ccnc(C)c5n(CCCc5ccccc5)c4c3)c2c1.Cl | 5.25 | 4.63 | 5.33 | 4.82 | 4.67 | 5.07 | 4.52 | 4.74 | 4.84 | 8 | Toxic | Toxic | Toxic | Toxic | Toxic | Non-Toxic | Non-Toxic | Non-Toxic | inhibition in vivo at 1.6 mg/kg (Sarcoma-180 [15]): 49.9%; inhibition in vivo at 1.6 mg/kg [16]: 38.2% |
| COc1ccc(-c2nccc3c4ccccc4n(CCCCOc4ccc5c6ccnc(C)c6n(CCCc6ccccc6)c5c4)c23)cc1.Cl | 4.85 | 5.07 | 4.92 | 4.87 | 4.88 | 5.31 | 5.38 | 5.35 | 5.47 | 41.5 | Non-Toxic | Non-Toxic | Non-Toxic | Non-Toxic | Toxic | Non-Toxic | Non-Toxic | Non-Toxic | inhibition in vivo at 8.3 mg/kg (Sarcoma-180 [17]): 54.6%; inhibition in vivo at 8.3 mg/kg [18]: 48.1%; Activity [19]: Active; Activity (HT-29 [20]): Active; Activity (Chorioallantoic membrane): Active |
| CCCCn1c2cnccc2c2ccc(OCCCCCCOc3ccc4c5ccnc(C)c5n(CCCC)c4c3)cc21 |  |  |  |  |  |  |  |  |  |  |  |  |  |  |  |  |  |  | pIC50 (HepG2 [21]): 4.89; pIC50 (MCF7 [22]): < 4.00; pIC50 (HT-29 [23]): 5.21 |
| Cc1nccc2c3ccc(OCCCCn4c5ccccc5c5ccnc(-c6cccs6)c54)cc3n(CCCc3ccccc3)c12.Cl | 5.09 | 4.92 | 4.94 | 4.84 | 4.74 | 4.92 | 4.95 | 5.31 | 5.38 | 37.5 | Non-Toxic | Non-Toxic | Non-Toxic | Non-Toxic | Toxic | Non-Toxic | Non-Toxic | Non-Toxic | inhibition in vivo at 7.5 mg/kg (Sarcoma-180 [24]): 47.3%; inhibition in vivo at 7.5 mg/kg [25]: 31.6% |
